Activity and IC50 data for four compounds are collected here from ChEMBL document CHEMBL3091458, “Design, synthesis, and biological evaluation of 1,2,4-triazole bearing 5-substituted biphenyl-2-sulfonamide derivatives as potential antihypertensive candidates” (Bioorg Med Chem, 2013).

Each structure is given as a SMILES string. Bounds are passed on as bounds.

Series [1] concerns Rattus norvegicus. Nature of the series: Toxicity in renal spontaneously hypertensive rat model assessed as reduction of heart rate at 20 mg/kg, po measured at 8 hrs by tail-cuff method relative to control. The series is classed as organism-based. The arrangement: dose 20 mg/kg, route oral. As to conditions: in vivo. In a few lines:
(§1)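 Spontaneously hypertensive rats were dosed orally with the test agent at 20 mg/kg, with a saline-dosed control group. SAP, DAP, MAP and heart rate were recorded before dosing and at 1, 2, 4, 6 and 8 h after. Change was taken as the post-dose value minus the pre-dose value. Significance was judged against the control at p < 0.1 and p < 0.05.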

The subject of series [2] is Rattus norvegicus. Nature of the series: Toxicity in renal spontaneously hypertensive rat model assessed as reduction of heart rate at 20 mg/kg, po measured at 6 hrs by tail-cuff method relative to control. The series is classed as organism-based. The arrangement: dose 20 mg/kg, route oral. As to conditions: in vivo. In a few lines: as §1
Series [3] concerns Rattus norvegicus. The series can be described thus: Toxicity in renal spontaneously hypertensive rat model assessed as reduction of heart rate at 20 mg/kg, po measured at 4 hrs by tail-cuff method relative to control. The series is classed as organism-based. More on the design: dose 20 mg/kg, route oral. As to conditions: in vivo. In a few lines:
as §1

In series [4] the test system is Rattus norvegicus. The series can be described thus: Toxicity in renal spontaneously hypertensive rat model assessed as reduction of heart rate at 20 mg/kg, po measured at 2 hrs by tail-cuff method relative to control. The series is classed as organism-based. The arrangement: dose 20 mg/kg, route oral. As to conditions: in vivo. In short, it runs like this:
as §1

The subject of series [5] is Rattus norvegicus. Nature of the series: Toxicity in renal spontaneously hypertensive rat model assessed as reduction of heart rate at 20 mg/kg, po measured at 1 hr by tail-cuff method relative to control. The series is classed as organism-based. The arrangement: dose 20 mg/kg, route oral. Particulars: in vivo. In short, it runs like this: as §1
Series [6] has as its system Rattus norvegicus. The series can be described thus: Antihypertensive activity in renal spontaneously hypertensive rat model assessed as reduction of mean arterial pressure at 20 mg/kg, po measured at 6 hrs by tail-cuff method relative to control. The series is classed as functional, Artery. In a few lines:
as §1

The test system of series [7] is Rattus norvegicus. Nature of the series: Antihypertensive activity in renal spontaneously hypertensive rat model assessed as reduction of mean arterial pressure at 20 mg/kg, po measured at 4 hrs by tail-cuff method relative to control. The series is classed as functional, Artery. In a few lines:
as §1

In series [8] the test system is Rattus norvegicus. Nature of the series: Antihypertensive activity in renal spontaneously hypertensive rat model assessed as reduction of mean arterial pressure at 20 mg/kg, po measured at 1 hr by tail-cuff method relative to control. The series is classed as functional, Artery. In a few lines:
as §1

Series [9] concerns Rattus norvegicus. The series can be described thus: Antihypertensive activity in renal spontaneously hypertensive rat model assessed as reduction of diastolic arterial pressure at 20 mg/kg, po measured at 8 hrs by tail-cuff method relative to control. The series is classed as functional, Artery. In short, it runs like this: as §1
The test system of series [10] is Rattus norvegicus. Nature of the series: Antihypertensive activity in renal spontaneously hypertensive rat model assessed as reduction of diastolic arterial pressure at 20 mg/kg, po measured at 6 hrs by tail-cuff method relative to control. The series is classed as functional, Artery. In short, it runs like this: as §1
Series [11] relates to Rattus norvegicus. The series can be described thus: Antihypertensive activity in renal spontaneously hypertensive rat model assessed as reduction of diastolic arterial pressure at 20 mg/kg, po measured at 4 hrs by tail-cuff method relative to control. The series is classed as functional, Artery. In a few lines:
as §1

For series [12], the system named is Rattus norvegicus. The series can be described thus: Antihypertensive activity in renal spontaneously hypertensive rat model assessed as reduction of diastolic arterial pressure at 20 mg/kg, po measured at 2 hrs by tail-cuff method relative to control. The series is classed as functional, Artery. In a few lines:
as §1

The subject of series [13] is Rattus norvegicus. The series can be described thus: Antihypertensive activity in renal spontaneously hypertensive rat model assessed as reduction of diastolic arterial pressure at 20 mg/kg, po measured at 1 hr by tail-cuff method relative to control. The series is classed as functional, Artery. In a few lines: as §1
Series [14] relates to Rattus norvegicus. The series can be described thus: Antihypertensive activity in renal spontaneously hypertensive rat model assessed as reduction of systolic arterial pressure at 20 mg/kg, po measured at 8 hrs by tail-cuff method relative to control. The series is classed as functional, Artery. In short, it runs like this:
as §1

Series [15] deals with Rattus norvegicus. Nature of the series: Antihypertensive activity in renal spontaneously hypertensive rat model assessed as reduction of systolic arterial pressure at 20 mg/kg, po measured at 6 hrs by tail-cuff method relative to control. The series is classed as functional, Artery. In a few lines: as §1
In series [16] the test system is Rattus norvegicus. Nature of the series: Antihypertensive activity in renal spontaneously hypertensive rat model assessed as reduction of systolic arterial pressure at 20 mg/kg, po measured at 4 hrs by tail-cuff method relative to control. The series is classed as functional, Artery. In short, it runs like this:
as §1

The subject of series [17] is Rattus norvegicus. The series can be described thus: Antihypertensive activity in renal spontaneously hypertensive rat model assessed as reduction of systolic arterial pressure at 20 mg/kg, po measured at 2 hrs by tail-cuff method relative to control. The series is classed as functional, Artery. In short, it runs like this: as §1
Series [18] relates to Rattus norvegicus. The series can be described thus: Antihypertensive activity in renal spontaneously hypertensive rat model assessed as reduction of systolic arterial pressure at 20 mg/kg, po measured at 1 hr by tail-cuff method relative to control. The series is classed as functional, Artery. In a few lines: as §1
The subject of series [19] is Rattus norvegicus. Nature of the series: Antihypertensive activity in renal spontaneously hypertensive rat model assessed as reduction of mean arterial pressure at 20 mg/kg, po measured at 8 hrs by tail-cuff method relative to control. The series is classed as functional, Artery. In a few lines:
as §1

The subject of series [20] is Rattus norvegicus. The series can be described thus: Antihypertensive activity in renal spontaneously hypertensive rat model assessed as reduction of mean arterial pressure at 20 mg/kg, po measured at 2 hrs by tail-cuff method relative to control. The series is classed as functional, Artery. In a few lines: as §1
Series [21] is described as follows: Displacement of [125I]-Ang-2 from AT2 receptor in porcine myometrial membranes after 1.5 hrs. The series is classed as cell membranes, Sus scrofa. In short, it runs like this:
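Membranes were made from porcine uteri (myometrium). AT1 binding was blocked by adding losartan. [125I]Ang II binding ran in 50 mM Tris-HCl pH 7.4 with 100 mM NaCl, 10 mM MgCl2, 1 mM EDTA, 0.025% bacitracin and 0.2% BSA, at 25 °C for 1.5 h. Bound ligand was caught on GF/C filters, washed with cold Tris and gamma-counted. IC50 was the concentration displacing 50% of specific binding. Run in triplicate.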

A short description of series [22]: Displacement of [125I]-Ang-2 from AT1 receptor in rat liver membranes after 1.5 hrs. The series is classed as cell membranes, Membrane. (Loss of bound radioactivity is the signal in a displacement assay; it reports binding, not function.)
Series [23] has as its target T1, Type-2 angiotensin II receptor (Homo sapiens, UniProt P50052).
T1 sequence (P50052 whole entry): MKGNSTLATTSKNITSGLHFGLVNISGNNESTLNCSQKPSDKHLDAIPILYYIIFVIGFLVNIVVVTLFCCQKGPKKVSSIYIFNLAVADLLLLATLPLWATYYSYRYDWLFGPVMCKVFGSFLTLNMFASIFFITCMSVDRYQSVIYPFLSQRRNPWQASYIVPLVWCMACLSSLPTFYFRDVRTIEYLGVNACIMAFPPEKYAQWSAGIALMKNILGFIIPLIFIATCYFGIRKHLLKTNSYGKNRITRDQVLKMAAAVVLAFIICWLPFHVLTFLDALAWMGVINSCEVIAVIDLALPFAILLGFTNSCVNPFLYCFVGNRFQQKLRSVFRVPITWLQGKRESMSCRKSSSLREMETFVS
Nature of the series: Binding affinity to AT2 receptor (unknown origin).

In series [24] the target is T2, Type-1 angiotensin II receptor (Homo sapiens, UniProt P30556).
T2 sequence (P30556 whole entry): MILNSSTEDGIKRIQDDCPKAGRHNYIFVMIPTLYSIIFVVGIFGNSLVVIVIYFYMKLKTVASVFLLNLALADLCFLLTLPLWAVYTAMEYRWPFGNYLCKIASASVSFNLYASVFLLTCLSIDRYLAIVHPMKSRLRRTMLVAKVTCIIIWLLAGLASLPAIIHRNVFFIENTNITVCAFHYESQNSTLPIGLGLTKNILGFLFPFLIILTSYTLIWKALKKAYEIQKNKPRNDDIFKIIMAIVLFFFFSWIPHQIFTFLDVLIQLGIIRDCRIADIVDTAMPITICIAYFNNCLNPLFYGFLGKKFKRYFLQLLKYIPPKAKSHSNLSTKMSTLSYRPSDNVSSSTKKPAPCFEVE
The series can be described thus: Binding affinity to AT1 receptor (unknown origin).

Usually IC50 stands for the concentration at which inhibition is half-maximal. A higher IC50 goes with weaker potency in that assay. Take `CCCCOC(=O)NS(=O)(=O)c1ccc(CC(C)C)cc1-c1ccc(Cn2cncn2)cc1`: the Activity in the series on Rattus norvegicus [1] is reported as -14.33 bpm; in the series on Rattus norvegicus [2], -16.69 bpm; in the series with Rattus norvegicus [3] it was -14.53 bpm; in the series on Rattus norvegicus [4], -5.02 bpm; with Rattus norvegicus [5] it was 7.25 bpm; in the series with Rattus norvegicus [6] it was -21.88 mmHg. In addition, the Activity with Rattus norvegicus [7] is listed as -14.16 mmHg; with Rattus norvegicus [8] it was 4.43 mmHg; with Rattus norvegicus [9] it was -14.1 mmHg; in the series on Rattus norvegicus [10], -21.36 mmHg; in the series with Rattus norvegicus [11], -12.32 mmHg; with Rattus norvegicus [12], -3.55 mmHg. Moreover, the Activity with Rattus norvegicus [13] is recorded as 4.93 mmHg; in the series with Rattus norvegicus [14], -15.22 mmHg; with Rattus norvegicus [15] it was -20.94 mmHg; with Rattus norvegicus [16], -14.29 mmHg; in the series with Rattus norvegicus [17] it was -4.26 mmHg; with Rattus norvegicus [18] it was -7.25 mmHg. The Activity in the series on Rattus norvegicus [19] is reported as -15.09 mmHg; with Rattus norvegicus [20], -4.78 mmHg. Also, the results for the IC50 in series [21] and in series [22] were 0.4 nM and greater than 10000 nM, respectively.

On to `CCCCOC(=O)NS(=O)(=O)c1ccc(OC)cc1-c1ccc(Cn2cncn2)cc1`, for which the Activity in the series with Rattus norvegicus [1] was -22.9 bpm; in the series on Rattus norvegicus [2], -14.47 bpm; in the series on Rattus norvegicus [3], -13.45 bpm; with Rattus norvegicus [4], -7.64 bpm; with Rattus norvegicus [5] it was 7.05 bpm; in the series with Rattus norvegicus [6], -17.08 mmHg. Moreover, the Activity with Rattus norvegicus [7] is given as -10.15 mmHg; in the series with Rattus norvegicus [8] it was -4.09 mmHg; in the series on Rattus norvegicus [9], -13.1 mmHg; in the series on Rattus norvegicus [10], -17.36 mmHg; with Rattus norvegicus [11], -10.32 mmHg; with Rattus norvegicus [12], -5.06 mmHg. In addition, the Activity with Rattus norvegicus [13] is on record as -4.21 mmHg; in the series on Rattus norvegicus [14], -10.1 mmHg; in the series with Rattus norvegicus [15], -18.94 mmHg; in the series with Rattus norvegicus [16], -10.71 mmHg; in the series on Rattus norvegicus [17] it was -4.26 mmHg; in the series with Rattus norvegicus [18], -3.41 mmHg. Further, the Activity with Rattus norvegicus [19] is reported as -12.19 mmHg; in the series on Rattus norvegicus [20] it was -5.62 mmHg. The IC50 is 5 nM in series [21] and greater than 10000 nM in series [22].

On to `CCCCc1nn(C)c(=O)n1Cc1ccc(-n2cccc2-c2nnn[nH]2)cc1`, for which the values for the IC50 in series [23] and in series [24] were greater than 10000 nM and 2.5 nM, respectively.

For `CCCCc1nc(Cl)c(CO)n1Cc1ccc(-c2ccccc2-c2nnn[nH]2)cc1` [LOSARTAN], the Activity in the series on Rattus norvegicus [1] is listed as -13.2 bpm; in the series with Rattus norvegicus [2], -14.05 bpm; in the series on Rattus norvegicus [3], -10.57 bpm; in the series on Rattus norvegicus [4], -7.1 bpm; with Rattus norvegicus [5], -2 bpm; with Rattus norvegicus [6], -19.12 mmHg. Besides, the Activity is -15.13 mmHg in the series on Rattus norvegicus [7]; -3.05 mmHg with Rattus norvegicus [8]; -13.09 mmHg with Rattus norvegicus [9]; -17.58 mmHg in the series on Rattus norvegicus [10]; -14.25 mmHg in the series with Rattus norvegicus [11]; -8.96 mmHg in the series with Rattus norvegicus [12]. In addition, the Activity in the series on Rattus norvegicus [13] is -7.76 mmHg; in the series on Rattus norvegicus [14], -14.02 mmHg; with Rattus norvegicus [15], -20.23 mmHg; with Rattus norvegicus [16], -15.55 mmHg; with Rattus norvegicus [17], -5.21 mmHg; in the series with Rattus norvegicus [18], -2.8 mmHg. The Activity is -14.55 mmHg in the series with Rattus norvegicus [19] and -7.33 mmHg with Rattus norvegicus [20]. For the same compound, the IC50 in series [21] was greater than 10000 nM; in [22], 85 nM.
